Laboratory results: ChEMBL document CHEMBL1240360, “TMC278, a next-generation nonnucleoside reverse transcriptase inhibitor (NNRTI), active against wild-type and NNRTI-resistant HIV-1” (Antimicrob Agents Chemother, 2010)

Key:
[1] = system: Human immunodeficiency virus 1; assay: Antiviral activity against Human immunodeficiency virus 1 subtype A1 infected in human MT4 cells assessed as reduction in virus induced cytopathicity; type: functional, organism-based; conditions: Human immunodeficiency virus 1, subtype A1, MT4
Procedure, shortened: (§1)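 Recombinant viruses were made by recombining patient-derived HIV-1 RT-PR sequences into an RT-PR-deleted HXB2 proviral clone transfected into MT4 cells. Subtype was assigned from PR/RT sequence by Smith-Waterman alignment to HXB2. MT4 cells (1.5 × 10^5/ml) were infected at MOI 0.01 with serially diluted compound for 5 days at 37°C. Viability was read by MTT and EC50 derived.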

[2] = system: Human immunodeficiency virus 1; assay: Antiviral activity against Human immunodeficiency virus 1 subtype G infected in human MT4 cells assessed as reduction in virus induced cytopathicity; type: functional, organism-based; procedure, shortened: as §1
[3] = system: Human immunodeficiency virus 1; assay: Antiviral activity against Human immunodeficiency virus 1 subtype C infected in human MT4 cells assessed as reduction in virus induced cytopathicity; type: functional, organism-based; procedure, shortened: as §1
[4] = system: Human immunodeficiency virus 1; assay: Antiviral activity against Human immunodeficiency virus 1 subtype F1 infected in human MT4 cells assessed as reduction in virus induced cytopathicity; type: functional, organism-based; conditions: Human immunodeficiency virus 1, subtype F1, MT4; procedure, shortened: as §1
[5] = system: Human immunodeficiency virus 1; assay: Antiviral activity against Human immunodeficiency virus 1 subtype AG infected in human MT4 cells assessed as reduction in virus induced cytopathicity; type: functional, organism-based; procedure, shortened: as §1
[6] = system: MT4; assay: Cytotoxicity against human MT4 cells by cell based assay
Procedure, shortened: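 Cytotoxicity in MT4 cells from cell-based assays gave a 50% cytotoxic concentration, reported as a median with first- to third-quartile values over the stated number of experiments.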

[7] = system: Human immunodeficiency virus 1; assay: Antiviral activity against Human immunodeficiency virus 1 subtype BG infected in human MT4 cells assessed as reduction in virus induced cytopathicity; type: functional, organism-based; procedure, shortened: as §1
[8] = system: Human immunodeficiency virus 2; assay: Antiviral activity against Human immunodeficiency virus 2 ROD infected in human MT4 cells assessed as reduction in virus induced cytopathicity; type: functional, organism-based; conditions: Human immunodeficiency virus 2, ISOLATE ROD
Procedure, shortened: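 MT4 cells (1.5 × 10^5/ml) infected with HIV (MOI 0.01) were added to serial compound dilutions and incubated 5 days at 37°C in 5% CO2. Protection from virus-induced cell death was read by MTT tetrazolium colorimetry, giving an EC50 in micromolar.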

[9] = system: Human immunodeficiency virus 1; assay: Antiviral activity against Human immunodeficiency virus 1 subtype D infected in human MT4 cells assessed as reduction in virus induced cytopathicity; type: functional, organism-based; procedure, shortened: as §1
[10] = system: Human immunodeficiency virus 1; assay: Antiviral activity against Human immunodeficiency virus 1 subtype AE infected in human MT4 cells assessed as reduction in virus induced cytopathicity; type: functional, organism-based; procedure, shortened: as §1
[11] = system: Human immunodeficiency virus 1; assay: Antiviral activity against Human immunodeficiency virus 1 subtype (H) infected in human MT4 cells assessed as reduction in virus induced cytopathicity; type: functional, organism-based; procedure, shortened: as §1
[12] = system: Human immunodeficiency virus 1; assay: Antiviral activity against Human immunodeficiency virus 1 3B infected in human MT4 cells assessed as reduction in virus induced cytopathicity; type: functional, organism-based
Procedure, shortened: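 MT4 cells (1.5 × 10^5/ml) infected with HIV-1 IIIB at MOI 0.01 and added to serially diluted compound. Cultures incubated 5 days at 37°C under 5% CO2. Cell viability, as protection from virus-induced killing, read by MTT tetrazolium colorimetry. EC50 reported as median with first to third quartiles over n experiments.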

Cc1ccnc2c1NC(=O)c1cccnc1N2C1CC1 [NEVIRAPINE]
EC50 [1]: 9.32 nM | EC50 [2]: 24.6 nM | EC50 [3]: < 4.88 nM | EC50 [4]: 14.9 nM | EC50 [5]: 14.4 nM | Activity [6]: > 32 µM | EC50 [7]: 26 nM | EC50 [8]: > 31200 nM | EC50 [9]: 24.2 nM | EC50 [10]: 8.94 nM | EC50 [11]: 34.1 nM | EC50 [12]: 34.1 nM
